Screening results as filed in PubChem.
Sampled rows, rich in hits. Any-hit rate of the full collection: about 1.3%.
G6PDH CS: L. mesenteroides G6PDH inhibitors, counter-screen for G6PDH-coupled screening assays, biochemical, Leuconostoc mesenteroides enzyme; glucose-6-phosphate dehydrogenase [Leuconostoc mesenteroides]; inhibition, % at 5 µM; Purified L. mesenteroides G6PDH, diaphorase/resazurin coupled fluorescence, 45 min; 200,000 tested, 0.12% active; in the data active means inhibition above about 50%
Diaphorase inh: diaphorase inhibitors and chemical oxidizers, primary screen, counter-screen for diaphorase-coupled primary assays, biochemical, uHTS, resorufin fluorescence; inhibition, % at 20 µM; diaphorase resazurin-to-resorufin fluorescence, NADH, 16 min; bacterial (C. kluyveri) enzyme, not human; 190,000 tested, 0.69% active;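 active means primary screen inhibition at 20 µM above a set limit, cut at about 50% in these data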;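 further: plate controls were DMSO with full reaction for no effect and wells lacking NADH for full effect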
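Assay system – diaphorase enzyme from Clostridium kluyveri · Amount – diaphorase 0.14 U/mL (working solution) · Times – reaction incubation of 16 min at room temperature · Controls – No-NADH positive control and DMSO neutral control · Signal – resorufin fluorescence 544/590 nm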
Diaphorase act: compounds boosting diaphorase resazurin reduction – biochemical, uHTS, resorufin fluorescence, counter-screen for diaphorase-coupled primary assays, primary screen. Diaphorase/resazurin coupled assay, 16 min; hits give high values; 1 = vehicle wells, 0 = NADH-free wells. activation factor at 20 µM. 190,000 tested, 0.005% active. AID 1229, 2008;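 active means diaphorase activity raised at least twofold by the compound at 20 µM; inactive means activation factor below 2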
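Test system: Clostridium kluyveri diaphorase, purified enzyme; input: enzyme 0.07 U/mL final; buffer or medium: 50 mM HEPES pH 7.4 with 4.542 mM MgCl2, 0.005% Tween 20; also added: 0.114 mM NADH and 0.1 mM resazurin, final amounts; schedule: 16 min enzyme reaction, ambient temperature; technique: fluorescence of resorufin, 544 nm excitation, 590 nm emission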
PfGluPho inh: PfG6PD enzyme inhibitors, primary screen, biochemical, fluorescence intensity, uHTS; PfGluPho enzyme, NADPH resazurin-diaphorase fluorescence; inhibition, % at 20 µM; 350,000 tested, 0.78% active; glucose-6-phosphate dehydrogenase-6-phosphogluconolactonase (Plasmodium falciparum 3D7);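 active means inhibition reaching at least a set limit at 20 µM in the primary screen, cut at about 59% in these data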;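 further: 0% = DMSO wells with substrate and 100% = DMSO wells lacking glucose-6-phosphate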
HKDC1 inhibitor: HKDC1 hexokinase inhibitors, primary screen, biochemical, fluorescence, uHTS; inhibition, % at 20 µM; recombinant HKDC1, G6PDH/diaphorase resazurin coupled fluorescence; Q2TB90; AID 493160, 2011; 340,000 tested, 0.16% active;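 active means inhibition above about 35% when tested at 20 µM, limit read from the data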;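 further: plate controls were DMSO wells with enzyme for no effect and DMSO wells lacking enzyme for full effect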
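Test system: HK5 enzyme. Quantity: 5 µg/mL HK5 final. Reagent: glucose and ATP substrates. Schedule: 90 min reaction incubation at room temperature, dark. Technique: resazurin-to-resorufin fluorescence via G6PDH and diaphorase coupling, 525/613 nm. Control set: DMSO wells with and without enzyme mix.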
PfGluPho conf: PfG6PD inhibitors, hit retest, confirmation, biochemical, fluorescence intensity, single concentration; 2,400 tested, 34% active; AID 504753, 2011; recombinant PfGluPho, NADPH-diaphorase-resazurin fluorescence; inhibition, % at 20 µM; shares compounds with PfGluPho inh;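 active means inhibition of at least 50% at 20 µM in any single replicate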;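 further: 0% = DMSO with substrate and 100% = DMSO lacking glucose-6-phosphate substrate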
Diaph ctr 10uM: diaphorase inhibitors and chemical oxidizers, confirmation, counter-screen for P. falciparum G6PD inhibitor project, biochemical, fluorescence intensity, 10 µM NADPH; diaphorase-coupled resazurin reduction, NADPH 10 uM; 820 tested, 39% active; shares compounds with PfGluPho inh; inhibition, % at 20 µM;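 active means average inhibition reaching 50% or more with the compound at 20 µM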;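 further: resorufin red fluorescence formed as diaphorase reduces resazurin using NADPH; 0% = DMSO with enzyme and 100% = DMSO without enzyme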
Diaph ctr 30uM: diaphorase inhibitors and chemical oxidizers, confirmation, counter-screen for P. falciparum G6PD inhibitor project, biochemical, fluorescence intensity, 30 µM NADPH; shares compounds with PfGluPho inh; inhibition, % at 20 µM; 820 tested, 29% active; Diaphorase/resazurin coupled assay, resorufin fluorescence;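 active means inhibition averaging 50% or more, tested at 20 µM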;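 further: 0% = DMSO with enzyme and 100% = DMSO wells lacking diaphorase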
Active calls of the source: *; · = no result given.

SMILES	G6PDH CS	Diaphorase inh	Diaphorase act	PfGluPho inh	HKDC1 inhibitor	PfGluPho conf	others
Cc1ccc(Nc2nc(C(=O)NCCCN3CCOCC3)cs2)cc1	5	12	0.9	-6	-1	·
CNC(=O)c1sc(=S)n(-c2ccc(OC)cc2)c1N	3	15	0.9	-19	-4	·
COc1ccc(Cn2c(/C=C/c3ccccc3)nc3ccccc32)cc1	4	18	0.8	74*	-4	21
CCn1c(=O)n(CC)c2cc(N3CCCC3)c(NC(=O)c3cccc(C)c3)cc21	·	·	·	71*	2	84*	Diaph ctr 10uM=-10;Diaph ctr 30uM=9
CCOC(=O)/C(=N/Nc1ccccc1)N1CCCc2ccccc21	26	10	0.9	95*	0	33
O=C(Nc1cc(S(=O)(=O)N2CCOCC2)ccc1N1CCCCC1)c1ccccc1Br	·	·	·	68*	-8	-7
NC(=S)NN=Cc1nccc2c(N)cccc12	·	·	·	100*	·	49
CN(C)c1ccc(C=c2c3ccccc3n3c2c2ccccc2[n+]3C)cc1	·	·	·	89*	25	88*	Diaph ctr 10uM=-20;Diaph ctr 30uM=-1
CCOC(=O)c1cnc2c(OC)cccc2c1Nc1ccc2c(c1)OCCO2	-8	20	0.8	68*	-2	29
CCOc1ccc(Cl)cc1/C=N/NC(N)=O	4	10	0.9	79*	4	53*	Diaph ctr 10uM=47;Diaph ctr 30uM=38
O=S(=O)(Nc1cccc2cccnc12)c1ccccc1	·	·	·	96*	15	52*	Diaph ctr 10uM=61*;Diaph ctr 30uM=40
CC(C)=CCOc1c2ccoc2c(OCC=C(C)C)c2oc(=O)ccc12	·	·	·	128*	16	71*	Diaph ctr 10uM=63*;Diaph ctr 30uM=59*
CC(=NNC(=S)N1CC2CCC(CC2)C1)c1ccccn1	·	·	·	22	·	·
COc1ccc(Cl)cc1NC(=O)CN(C)C(C)C(=O)NCC1CCCCC1 (centres undefined)	2	19	0.8	14	-4	·
Cc1cccc(C(=O)Nc2nnc(S(=O)(=O)N3CCOCC3)s2)c1	·	·	·	68*	-3	61*	Diaph ctr 10uM=48;Diaph ctr 30uM=41
CCc1nc(SCc2ccc(Br)cc2)n[nH]1	·	·	·	51	-3	·
Nc1nc(-c2ccc3c(c2)NC(=O)CO3)cs1	8	11	0.9	3	-6	·
COc1ccccc1-n1c(=O)oc2ccc(Cl)cc2c1=O	2	-6	1.1	61*	0	27
O=c1[nH]c2ccc(NS(=O)(=O)c3ccc(Cl)cc3)cc2[nH]1	6	40	0.6	64*	0	2
COc1ccc2[nH]c(CN3CCN(C(C)C)C(CCO)C3)c(C)c2c1 (centres undefined)	13	1	1	10	-9	·
COc1cc(/C=C2\SC(=Nc3ccccc3)N(CCc3c[nH]c4ccccc34)C2=O)ccc1OC(C)C(=O)O (centres undefined)	1	18	0.8	-21	3	·
Cc1ccc(/C=C/C(=O)N2CC(=O)Nc3ccccc32)o1	5	-3	1	72*	0	23
O=C(N=Nc1c(O)[nH]c2ccccc12)c1ccccc1NS(=O)(=O)c1cccs1	9	12	0.9	62*	4	12
CC1(OC(=O)C2CCCC2)C(=O)C=C2C=C(c3ccsc3)N(Cc3ccc4c(c3)OCO4)C=C2C1=O (centres undefined)	·	·	·	61*	27	53*	Diaph ctr 10uM=8;Diaph ctr 30uM=3
CCn1c(O)c(C=Nc2ccccc2)sc1=S	-3	9	0.9	68*	-1	15
SMILES	G6PDH CS	Diaphorase inh	Diaphorase act	PfGluPho inh	HKDC1 inhibitor	PfGluPho conf	others
COc1cc2cc(NC(C)=O)cc(NCc3ccccc3)c2cc1OC	·	·	·	49	14	·
CNC(=S)N/N=C/c1ccc(N(C)C)cc1	·	·	·	11	-2	·
Cc1cc(-n2c(C)cc(C(=O)CSc3ccccn3)c2C)no1	·	·	·	67*	-3	23
CS(=O)(=O)N(CC(=O)N/N=C/c1cccs1)c1cccc(Cl)c1Cl	1	9	0.9	65*	0	43
O=C(CN1CCN(c2ccc(O)cc2)CC1)Nc1ccc2c(c1)OCCCO2	·	·	·	79*	1	27
Cc1ccc(C(=O)Nc2sc(C)c(C)c2C(=O)c2ccccc2)cc1	-20	11	0.9	82*	-14	24
Cc1cccn2c(=O)c3cc(C(=O)NC4CCCCC4)c(=N)n(Cc4ccccc4)c3nc12	·	·	·	70*	-3	-1
CCN(CC)S(=O)(=O)c1ccc(/C=C/C(=O)Nc2ccccc2N2CCOCC2)cc1	·	·	·	7	-1	·
COC(=O)[C@H](CCSC)NC(=O)NCc1ccccc1F	6	14	0.9	-5	3	·
COc1c(C)cccc1C(=O)Nc1ccc(OCC(=O)N2CCOCC2)cc1C	·	·	·	7	-7	·
COc1ccccc1CCNC(=O)c1cnn2c(C(F)F)cc(C)nc12	-9	21	0.8	18	21	·
Brc1ccc(-c2csc(NNC3=NCCCCC3)n2)cc1	-1	6	0.9	37	-1	·
CN[C@H]1C[C@H]2c3cc(-c4ccccc4)ccc3CCN2C(=O)[C@H]1[C@H](C)O	·	·	·	1	·	·
Cc1cc(O)c(C=Nc2ccc(Cl)cn2)c(=O)o1	3	10	0.9	4	-8	·
CC(C)(C)C1=Nn2c(nnc2-c2n[nH]c3c2CCC3)SC1	-7	19	0.8	60*	8	12
O=C1c2ccccc2C(Nc2cccnc2)N1Cc1ccc2c(c1)OCO2 (centres undefined)	-10	9	0.9	-4	-3	·
C[C@]12CC[C@@H]3c4ccc(O)cc4CC[C@H]3[C@@H]1CC[C@@H]2O	9	2	1	-2	-5	·
Cc1cnc(NC(=O)c2sc3ccccc3c2Cl)s1	-3	1	1	57	-3	·
CCCSc1nc(=O)n2cccc(C)c2n1	-11	12	0.9	7	-10	·
COc1ccc2c(C)c(CCC(=O)NC3CC3)c(=O)oc2c1	·	·	·	6	-4	·
O=C(NCCn1cc(SCc2ccc(F)cc2)c2ccccc21)c1ccccc1F	8	20	0.8	77*	1	-13
O=C1N/C(=N/Nc2ccccc2)S/C1=C\c1ccccc1	11	20	0.8	19	8	·
